Activity calls are given as the source filed them. The calls are words filed in the database; no cut-off is given here.

Experimental findings from ChEMBL document CHEMBL4229390, “Structure-guided evolution of a 2-phenyl-4-carboxyquinoline chemotype into PPARα selective agonists: New leads for oculovascular conditions” (Bioorg Med Chem Lett, 2018) are described below.

Test [1] addresses T1, Peroxisome proliferator-activated receptor alpha (Homo sapiens) (UniProt Q07869).
T1 sequence (whole entry): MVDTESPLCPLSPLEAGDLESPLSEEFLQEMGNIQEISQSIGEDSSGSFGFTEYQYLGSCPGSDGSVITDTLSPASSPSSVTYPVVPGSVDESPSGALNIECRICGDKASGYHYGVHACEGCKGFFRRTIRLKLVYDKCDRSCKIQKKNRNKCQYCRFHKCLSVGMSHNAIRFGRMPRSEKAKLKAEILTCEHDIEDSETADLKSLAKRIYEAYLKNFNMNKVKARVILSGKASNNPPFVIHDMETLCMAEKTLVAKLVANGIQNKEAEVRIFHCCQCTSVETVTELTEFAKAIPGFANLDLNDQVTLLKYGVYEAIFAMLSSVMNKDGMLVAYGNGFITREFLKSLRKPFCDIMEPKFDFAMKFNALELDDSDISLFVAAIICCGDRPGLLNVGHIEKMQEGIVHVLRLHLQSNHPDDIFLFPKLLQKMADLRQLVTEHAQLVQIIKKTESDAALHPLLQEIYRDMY
In words: Agonist activity at human PPARalpha at 10 uM after 22 to 24 hrs by luciferase reporter gene assay. Summed up:
(§1)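 hPPARα luciferase reporter cells; read-out via oxyluciferin production. […] Fold-induction over DMSO control ± S.E. (n = 3), single experiment.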

The target of test [2] is T1, Peroxisome proliferator-activated receptor alpha (Homo sapiens). The experiment in a line: Agonist activity at human PPARalpha at 5 uM after 22 to 24 hrs by luciferase reporter gene assay. An outline of the steps:
as §1

Test [3] has as its target T2, Peroxisome proliferator-activated receptor alpha (Homo sapiens, UniProt Q07869).
T2 sequence (Q07869 whole entry): T1 sequence (whole entry)
In words: Agonist activity at PPARalpha (unknown origin) expressed in reporter combo cells after 36 hrs by dual luciferase reporter gene assay. Format: cell-based. An outline of the steps:
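Human PPARα luciferase reporter cell line. Luciferase activity was read indirectly as oxyluciferin production. EC50 came from a 10-point dose-response, dosed in triplicate in a single experiment. In the initial screen, agonism was expressed as fold-induction over the DMSO control (n = 3) at 5 and 50 μM.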

Test [4] concerns the target T1, Peroxisome proliferator-activated receptor alpha (Homo sapiens). In words: Agonist activity at human PPARalpha after 22 to 24 hrs by luciferase reporter gene assay relative to GW590735. An outline of the steps:
(§2)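 Human PPAR luciferase reporter cell lines; luciferase read-out through oxyluciferin production. 10-point dose-response in triplicate, single experiment, giving EC50.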
On the technique in general: Reporter assays use an easily measured gene product as a stand-in for the process of interest.

For test [5], the target named is T3, Peroxisome proliferator-activated receptor gamma (Homo sapiens, UniProt P37231).
T3 sequence (P37231 whole entry): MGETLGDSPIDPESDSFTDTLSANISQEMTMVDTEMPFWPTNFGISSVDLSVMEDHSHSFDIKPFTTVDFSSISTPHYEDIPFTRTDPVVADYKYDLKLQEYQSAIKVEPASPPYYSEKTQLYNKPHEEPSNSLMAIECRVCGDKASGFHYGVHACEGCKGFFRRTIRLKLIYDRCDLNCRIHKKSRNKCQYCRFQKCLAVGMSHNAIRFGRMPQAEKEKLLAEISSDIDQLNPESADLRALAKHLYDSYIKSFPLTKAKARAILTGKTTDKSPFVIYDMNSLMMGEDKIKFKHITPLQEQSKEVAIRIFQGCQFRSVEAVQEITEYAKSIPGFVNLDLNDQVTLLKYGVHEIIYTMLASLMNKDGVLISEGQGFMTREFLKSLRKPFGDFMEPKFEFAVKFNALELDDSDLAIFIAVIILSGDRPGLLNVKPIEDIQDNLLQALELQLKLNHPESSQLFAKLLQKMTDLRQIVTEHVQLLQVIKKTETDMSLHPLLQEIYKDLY
In words: Agonist activity at human PPARgamma after 22 to 24 hrs by luciferase reporter gene assay. An outline of the steps:
as §2

For test [6], the target named is T2, Peroxisome proliferator-activated receptor alpha. In words: Agonist activity at human PPARalpha after 22 to 24 hrs by luciferase reporter gene assay. Summed up:
as §2

For test [7], the target named is T4, Peroxisome proliferator-activated receptor delta (Homo sapiens, UniProt Q03181).
T4 sequence (Q03181 whole entry): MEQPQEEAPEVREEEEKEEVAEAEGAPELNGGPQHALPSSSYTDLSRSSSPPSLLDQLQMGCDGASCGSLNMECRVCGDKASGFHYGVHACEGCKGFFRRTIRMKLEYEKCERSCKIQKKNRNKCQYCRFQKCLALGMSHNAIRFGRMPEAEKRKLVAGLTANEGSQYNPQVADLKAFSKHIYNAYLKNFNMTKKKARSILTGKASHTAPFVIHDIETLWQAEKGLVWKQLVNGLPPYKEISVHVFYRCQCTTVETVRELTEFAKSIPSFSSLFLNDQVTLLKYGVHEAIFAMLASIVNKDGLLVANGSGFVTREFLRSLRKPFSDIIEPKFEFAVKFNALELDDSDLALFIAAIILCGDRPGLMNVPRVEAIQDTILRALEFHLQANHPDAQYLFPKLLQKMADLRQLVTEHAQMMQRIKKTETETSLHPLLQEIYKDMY
The experiment in a line: Agonist activity at human PPARdelta after 22 to 24 hrs by luciferase reporter gene assay.

Test [8] has as its target T5, Peroxisome proliferator-activated receptor alpha (Mus musculus) (UniProt P23204).
T5 sequence (whole entry): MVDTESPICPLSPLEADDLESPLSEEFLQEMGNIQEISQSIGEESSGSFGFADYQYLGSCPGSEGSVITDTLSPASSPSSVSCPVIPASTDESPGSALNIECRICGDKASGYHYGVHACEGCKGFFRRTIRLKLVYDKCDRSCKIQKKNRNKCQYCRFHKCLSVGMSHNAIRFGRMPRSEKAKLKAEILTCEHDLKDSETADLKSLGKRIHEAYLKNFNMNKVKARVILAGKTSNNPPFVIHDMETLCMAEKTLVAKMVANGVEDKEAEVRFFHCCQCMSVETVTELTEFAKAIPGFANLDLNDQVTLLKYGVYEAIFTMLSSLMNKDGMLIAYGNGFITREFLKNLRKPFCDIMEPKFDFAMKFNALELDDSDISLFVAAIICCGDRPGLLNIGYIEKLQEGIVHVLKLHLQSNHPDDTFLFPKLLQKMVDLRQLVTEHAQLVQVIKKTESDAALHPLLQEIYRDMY
The experiment in a line: Agonist activity at PPARalpha in C57BL/6N mouse assessed as upregulation of Slc25a20 gene expression at 10 to 100 uM after 24 hrs by RT-PCR method. Summed up: (§3)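 Mouse 661W cells treated for 24 h; target mRNA quantified by RT-PCR (n = 6). Reported as mean ± S.D.; group differences tested with Student's t-test.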

In test [9] the target is T5, Peroxisome proliferator-activated receptor alpha (Mus musculus). The experiment in a line: Agonist activity at PPARalpha in C57BL/6N mouse assessed as upregulation of PPARalpha protein expression after 24 hrs by Western blot method. Summed up: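 Mouse 661W cells exposed for 24 h. PPARα protein detected by Western blot and quantified by densitometry. Experiments performed three times in triplicate; mean ± S.D.; Student's t-test.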
A general note: A western blot detects proteins with antibodies after separation by electrophoresis.

For test [10] the target is unchanged. In words: Agonist activity at PPARalpha in C57BL/6N mouse assessed as upregulation of Acadm gene expression at 10 to 100 uM after 24 hrs by RT-PCR method. Summed up:
as §3

The target is the same in test [11]. The experiment in a line: Agonist activity at PPARalpha in C57BL/6N mouse assessed as upregulation of Fabp3 gene expression at 10 to 100 uM after 24 hrs by RT-PCR method. An outline of the steps: as §3
The species entered for test [12] is Homo sapiens. The experiment in a line: Antimigratory activity in HRCEC after 10 to 24 hrs by wound healing assay. In kind it is functional. Summed up: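 Wound healing (scratch) assay in human retinal capillary endothelial cells, closure assessed at 10 h and 24 h incubation. Performed three times in triplicate; mean ± S.D.; Student's t-test.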
Test [13] concerns the target T5, Peroxisome proliferator-activated receptor alpha (Mus musculus). In words: Agonist activity at PPARalpha in C57BL/6N mouse assessed as upregulation of Cpt1a gene expression at 10 to 100 uM after 24 hrs by RT-PCR method. An outline of the steps:
as §3

On to `O=C(O)c1cccc(NCc2ccc(OCc3ccc(Cl)cc3)cc2)c1`, for which the outcome in test [1] and in test [2] was Active.
As for `Cc1c(Cl)ccc2c(C(=O)O)cc(-c3ccccc3)nc12`, the EC50 – broadly, the concentration that produces a half-maximal response – in [3] fell in the range of 25 to 50 µM.
As to `COc1ccc(COc2ccc(CNc3cccc(OC(C)(C)C(=O)O)c3)c(OCc3ccc(OC)cc3)c2)cc1`, in test [4], the fold change (FC) is 1.4. For the same compound, the EC50 was found to be 5.6 µM in test [5], 2.1 µM in test [6] and 8.9 µM in [7].
As for `CC(C)(Oc1cccc(NCc2ccc(OCc3ccccc3)cc2)c1)C(=O)O`, the result in test [1] was Active. Besides, the outcome in [2] was inactive.
As for `CC(C)(Oc1cccc(NCc2ccc(OCc3ccc(Cl)cc3)cc2)c1)C(=O)O`, the outcome in test [1] was Active. The result in [2] was inactive.
As for `COc1ccc(COc2ccc(CNc3cccc(C(=O)O)c3)c(OCc3ccc(OC)cc3)c2)cc1`, the fold change (FC) in test [4] was determined as 1.1. Besides, the EC50 is greater than 100 µM in test [5], 5.1 µM in test [6] and greater than 100 µM in test [7].
Regarding `O=C(O)c1cccc(NCc2ccc(OCc3ccccc3)cc2)c1`, the result in [1] and in [2] was Active.
`O=C(O)c1cccc(NCc2ccc(OCc3cc(F)cc(F)c3)cc2)c1`: the result in test [1] and in [2] was Active.
On to `O=C(O)c1cccc(NCc2ccc(OCc3ccc([N+](=O)[O-])cc3)cc2)c1`, for which the result in [2] was Active.
With `COc1ccc(COc2ccc(CNc3cccc(C(=O)O)c3)cc2)cc1`, the result in test [8], in test [10], in test [11] and in [13] was Active. Further, the Activity result in test [9] and in test [12] was “Dose-dependent effect” each time. Further, the EC50 in [5] and in test [7] was greater than 100 µM throughout.
Regarding `COc1ccc(COc2ccc(CNc3cccc(OC(C)(C)C(=O)O)c3)cc2)cc1`, the EC50 in test [5] is 18.3 µM; in [7], 38.6 µM. Further, in test [1], the result was Active. The result in test [2] was inactive.
Turning to `O=C(O)c1cccc(NCc2ccc(OCc3ccc(Cl)cc3Cl)cc2)c1`, the outcome in [2] was Active.
As for `CC(C)(Oc1cccc(NCc2ccc(OCc3cc(F)cc(F)c3)cc2)c1)C(=O)O`, the outcome in test [1] was Active. Besides, in test [2], the result was inactive.
